Calls of active or inactive are those of the source. The calls are words filed in the database; no cut-off is given here.

One assay has as its system Rattus norvegicus. The assay can be described thus: Antiobesity activity in Wistar rat assessed as reduction in food intake at 2 mg/kg, ip after 4 hrs in presence of 5-HT2C antagonist SB-242084. The format is functional, organism-based. An outline of the steps:
(§1)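 Male Wistar rats, 200−250 g, aged 10−12 weeks, food-deprived 16 h before refeeding. Compound given ip in sterile saline; food and water intake measured at 30, 60, 120 and 240 min after food presentation. Where used, antagonist (3 mg/kg, ip) or other pretreatments were injected 30 min before the compound. Mean ± SEM, at least eight rats per group.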
Turning to `O=C1Nc2cc(Cl)c(Cl)cc2N2CCNC[C@H]12`, the outcome was inactive.

The target in the next assay is T1, 5-hydroxytryptamine receptor 2C (Homo sapiens) (UniProt P28335).
T1 sequence (whole entry): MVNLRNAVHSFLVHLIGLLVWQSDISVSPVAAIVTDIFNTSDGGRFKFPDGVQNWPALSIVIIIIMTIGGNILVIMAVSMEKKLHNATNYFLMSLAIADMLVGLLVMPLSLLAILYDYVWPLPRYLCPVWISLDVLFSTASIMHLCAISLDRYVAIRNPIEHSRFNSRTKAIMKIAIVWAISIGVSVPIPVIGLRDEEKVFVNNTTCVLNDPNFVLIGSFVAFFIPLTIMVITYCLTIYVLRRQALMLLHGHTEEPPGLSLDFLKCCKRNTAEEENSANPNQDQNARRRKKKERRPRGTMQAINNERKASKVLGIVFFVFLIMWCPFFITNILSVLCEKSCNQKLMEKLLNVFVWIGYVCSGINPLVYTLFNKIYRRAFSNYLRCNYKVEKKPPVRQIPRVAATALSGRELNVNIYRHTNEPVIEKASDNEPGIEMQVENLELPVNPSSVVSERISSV
Kind of assay: Positive allosteric modulation of human 5-HT2C receptor expressed in human HeLa-K1 cells assessed as potentiation of 5-HT-induced inositol monophosphate release at 10 uM after 20 mins by HTRF assay relative to control. Type of assay: functional, cell-based. The gist of the method: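 IP-One HTRF assay in CHO-K1 cells (human 5-HT2A, 5-HT2B) or HeLa-K1 cells (human 5-HT2C), seeded and grown 24 h at 37 °C. Test compound and/or 5-HT added in stimulation buffer, then 20 min at 37 °C before IP1 read-out. Data normalized to 5-HT maximal effect and fitted by nonlinear regression. Triplicates, mean ± SD.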
A general note: Time-resolved FRET reads energy transfer from a long-lived donor to a nearby acceptor.
For the compound `FC(F)(F)c1cccc(Cn2cc(CNc3cccnc3)c3ccccc32)c1`, the Activity was 0%.
For the compound `c1cncc(Cn2cc(CNc3cccnc3)c3ccccc32)c1`, the Activity was determined as 25%.
For `c1ccc(Cn2cc(CNc3ccnnc3)c3ccccc32)cc1`, the Activity stood at 0%.
On the same count and under the same terms, for `Fc1ccc(Cn2cc(CNc3cccnc3)c3ccccc32)cc1` the value was 9%; for `c1cncc(NCc2cn(CC3CC3)c3ccccc23)c1`, 0%; for `N#Cc1ccccc1Cn1cc(CNc2cccnc2)c2ccccc21`, 7%.
Turning to `Clc1ccccc1Cn1cc(CNc2cccnc2)c2ccccc21`, the Activity is 7%.
Regarding `Brc1ccccc1Cn1cc(CNc2cccnc2)c2ccccc21`, the Activity turned out to be 0%.
With `c1cncc(NCc2cn(Cc3ccncc3)c3ccccc23)c1`, the Activity is 9%.
The same measure, in the same setting: for `c1ccc(Cn2cc(CNc3ccccn3)c3ccccc32)cc1` the value was 25%.
As to `Fc1ccc(Cn2cc(CNc3cccnc3)c3ccccc32)c(F)c1`, the Activity came out at 9%.
With `Clc1cccc(Cn2cc(CNc3cccnc3)c3ccccc32)c1`, the Activity is 26%.
`COc1ccc(Cn2cc(CNc3cccnc3)c3ccccc32)cc1`: the Activity turned out to be 6%.
For the compound `N#Cc1ccc(Cn2cc(CNc3cccnc3)c3ccccc32)cc1`, the Activity came out at 7%.
Take `N#Cc1cccc(Cn2cc(CNc3cccnc3)c3ccccc32)c1`: the Activity stood at 22%.
Still for that read-out and setting: for `Cc1ccc(Cn2cc(CNc3cccnc3)c3ccccc32)cc1` the value was 24%; for `Cc1ccccc1Cn1cc(CNc2cccnc2)c2ccccc21`, 7%.
Consider `Brc1ccc(Cn2cc(CNc3cccnc3)c3ccccc32)cc1`, for which the Activity amounted to 6%.
Still for that read-out and setting: for `c1ccc(Cn2cc(CNc3cncnc3)c3ccccc32)cc1` the value was 20%; for `COc1cccc(Cn2cc(CNc3cccnc3)c3ccccc32)c1`, 0%.
On the same count and under the same terms, for `c1ccc(Cn2cc(CNc3cccnn3)c3ccccc32)cc1` the value was 9%.
Still for that read-out and setting: for `c1ccc(Cn2cc(CNc3cccnc3)c3ccccc32)nc1` the value was 0%; for `Fc1cc(Cl)ccc1Cn1cc(CNc2cccnc2)c2ccccc21`, 9%; for `c1ccc(Cn2cc(CNc3ccncn3)c3ccccc32)cc1`, 0%.
With `Fc1ccccc1Cn1cc(CNc2cccnc2)c2ccccc21`, the Activity amounted to 6%.
For `Fc1cccc(Cn2cc(CNc3cccnc3)c3ccccc32)c1`, the Activity is 22%.
The same measure, in the same setting: the same measure for `Cc1ccncc1NCc1cn(Cc2ccccc2)c2ccccc12`: 21%; for `Clc1ccc(Cn2cc(CNc3cccnc3)c3ccccc32)cc1`: 13%; for `Brc1cccc(Cn2cc(CNc3cccnc3)c3ccccc32)c1`: 7%.
Still for that read-out and setting: for `COc1ccccc1Cn1cc(CNc2cccnc2)c2ccccc21` the value was 0%.
Same read-out and setting: for `Cc1cccc(Cn2cc(CNc3cccnc3)c3ccccc32)c1` the value was 27%.
`c1ccc(Cn2cc(CNc3ncccn3)c3ccccc32)cc1`: the Activity worked out at 0%.
Same read-out and setting: for `FC(F)(F)c1ccc(Cn2cc(CNc3cccnc3)c3ccccc32)cc1` the value was 8%.
For the compound `Cc1ncccc1NCc1cn(Cc2ccccc2)c2ccccc12`, the Activity was found to be 0%.
Regarding `FC(F)(F)c1ccccc1Cn1cc(CNc2cccnc2)c2ccccc21`, the Activity stood at 9%.
On the same count and under the same terms, the same measure for `c1ccc(Cn2cc(CNc3cnccn3)c3ccccc32)cc1`: 0%.

For a further assay, the system named is Rattus norvegicus. The assay can be described thus: Antiobesity activity in Wistar rat assessed as reduction in food intake at 2 mg/kg, ip after 4 hrs. The format is functional, organism-based. The gist of the method:
as §1
Take `O=C1Nc2cc(Cl)c(Cl)cc2N2CCNC[C@H]12`: the result was inactive.

A further assay has as its system Rattus norvegicus. Kind of assay: Antiobesity activity in Wistar rat assessed as reduction in food intake at 2 mg/kg, ip measured up to 4 hrs. Type of assay: functional, organism-based. An outline of the steps: as §1
Regarding `O=C1Nc2cc(Cl)c(Cl)cc2N2CCNC[C@H]12`, the result was Active.

The record behind these values is ChEMBL document CHEMBL4028890, “A Positive Allosteric Modulator of the Serotonin 5-HT2C Receptor for Obesity” (J Med Chem, 2017).
